Tests used:
[1] = biological target: Serine/threonine-protein kinase B-raf (Homo sapiens, UniProt P15056, V600E); assay: Inhibition of recombinant human B-RAF V600E mutant using Ser/Thr3 as substrate after 1 hr by FRET-based Z'-Lyte assay
[2] = biological target: Serine/threonine-protein kinase B-raf (Homo sapiens, UniProt P15056); assay: Inhibition of wild type GST-tagged recombinant human full-length B-RAF expressed in baculovirus expression system using Ser/Thr3 as substrate after 1 hr by FRET-based Z'-Lyte assay
How it was run: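 Z'-Lyte FRET assay with Ser/Thr3 peptide in kinase buffer; the final reaction held 0.002 ng B-Raf for wild type. Incubated 1 h at room temperature, then 1 h development to cleave nonphosphorylated peptide, then stop reagent. Means of 3 independent experiments.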

[3] = biological target: Mitogen-activated protein kinase kinase kinase 20 (Homo sapiens, UniProt Q9NYL2); assay: Inhibition of N-terminal GST-tagged recombinant human full-length ZAK expressed in baculovirus infected Sf9 insect cells using MBP as substrate after 30 mins by ADP-Glo assay
How it was run: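 ZAK activity by ADP-Glo luminescence with MBP as substrate, ATP and serially diluted compound. Reaction started by adding ATP and run 30 min at room temperature. ADP-Glo reagent was added to stop it (40 min), then detection reagent for 30 min before reading luminescence. Curves fitted; each experiment repeated at least 3 times.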

Serine/threonine-protein kinase B-raf (Homo sapiens, UniProt P15056), sequence (P15056 whole entry): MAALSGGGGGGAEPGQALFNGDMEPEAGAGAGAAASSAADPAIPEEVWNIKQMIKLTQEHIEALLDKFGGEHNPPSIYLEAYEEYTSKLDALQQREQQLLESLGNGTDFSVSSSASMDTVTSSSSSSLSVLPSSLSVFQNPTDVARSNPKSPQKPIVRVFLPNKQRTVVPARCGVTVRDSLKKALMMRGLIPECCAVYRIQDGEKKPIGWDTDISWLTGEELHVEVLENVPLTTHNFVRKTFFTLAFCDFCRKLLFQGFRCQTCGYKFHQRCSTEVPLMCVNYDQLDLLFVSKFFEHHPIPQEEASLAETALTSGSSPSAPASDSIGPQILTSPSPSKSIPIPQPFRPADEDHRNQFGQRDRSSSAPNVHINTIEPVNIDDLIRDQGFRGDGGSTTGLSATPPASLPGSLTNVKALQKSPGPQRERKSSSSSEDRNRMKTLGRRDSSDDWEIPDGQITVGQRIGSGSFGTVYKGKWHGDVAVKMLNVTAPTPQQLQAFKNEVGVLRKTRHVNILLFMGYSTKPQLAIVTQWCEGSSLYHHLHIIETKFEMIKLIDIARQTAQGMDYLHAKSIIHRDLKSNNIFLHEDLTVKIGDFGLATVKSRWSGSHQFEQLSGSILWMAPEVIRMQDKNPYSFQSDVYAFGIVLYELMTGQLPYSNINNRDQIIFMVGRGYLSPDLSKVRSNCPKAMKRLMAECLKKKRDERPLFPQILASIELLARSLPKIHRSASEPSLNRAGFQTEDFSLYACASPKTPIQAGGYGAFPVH
Serine/threonine-protein kinase B-raf (Homo sapiens, UniProt P15056, V600E), sequence (P15056 2-766 V600E limits assumed): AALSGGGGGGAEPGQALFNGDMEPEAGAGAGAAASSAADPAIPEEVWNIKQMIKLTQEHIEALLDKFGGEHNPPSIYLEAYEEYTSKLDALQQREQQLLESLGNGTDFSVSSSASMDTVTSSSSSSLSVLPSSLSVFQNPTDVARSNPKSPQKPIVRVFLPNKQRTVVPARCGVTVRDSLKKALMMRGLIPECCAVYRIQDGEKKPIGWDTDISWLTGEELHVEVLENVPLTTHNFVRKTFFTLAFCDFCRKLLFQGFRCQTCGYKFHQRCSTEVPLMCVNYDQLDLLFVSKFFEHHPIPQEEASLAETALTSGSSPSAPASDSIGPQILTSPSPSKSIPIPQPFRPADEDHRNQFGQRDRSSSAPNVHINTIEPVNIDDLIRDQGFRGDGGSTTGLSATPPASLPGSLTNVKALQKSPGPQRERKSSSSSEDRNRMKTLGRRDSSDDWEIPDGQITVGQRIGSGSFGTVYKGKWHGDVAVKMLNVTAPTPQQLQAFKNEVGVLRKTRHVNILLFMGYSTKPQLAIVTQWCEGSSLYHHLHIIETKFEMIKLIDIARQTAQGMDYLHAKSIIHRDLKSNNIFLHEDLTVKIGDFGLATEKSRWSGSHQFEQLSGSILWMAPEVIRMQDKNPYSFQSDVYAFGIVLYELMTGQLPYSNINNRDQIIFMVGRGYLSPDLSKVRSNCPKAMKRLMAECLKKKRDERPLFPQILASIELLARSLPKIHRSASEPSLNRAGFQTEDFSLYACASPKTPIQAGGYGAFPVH
Mitogen-activated protein kinase kinase kinase 20, sequence (Q9NYL2 whole entry): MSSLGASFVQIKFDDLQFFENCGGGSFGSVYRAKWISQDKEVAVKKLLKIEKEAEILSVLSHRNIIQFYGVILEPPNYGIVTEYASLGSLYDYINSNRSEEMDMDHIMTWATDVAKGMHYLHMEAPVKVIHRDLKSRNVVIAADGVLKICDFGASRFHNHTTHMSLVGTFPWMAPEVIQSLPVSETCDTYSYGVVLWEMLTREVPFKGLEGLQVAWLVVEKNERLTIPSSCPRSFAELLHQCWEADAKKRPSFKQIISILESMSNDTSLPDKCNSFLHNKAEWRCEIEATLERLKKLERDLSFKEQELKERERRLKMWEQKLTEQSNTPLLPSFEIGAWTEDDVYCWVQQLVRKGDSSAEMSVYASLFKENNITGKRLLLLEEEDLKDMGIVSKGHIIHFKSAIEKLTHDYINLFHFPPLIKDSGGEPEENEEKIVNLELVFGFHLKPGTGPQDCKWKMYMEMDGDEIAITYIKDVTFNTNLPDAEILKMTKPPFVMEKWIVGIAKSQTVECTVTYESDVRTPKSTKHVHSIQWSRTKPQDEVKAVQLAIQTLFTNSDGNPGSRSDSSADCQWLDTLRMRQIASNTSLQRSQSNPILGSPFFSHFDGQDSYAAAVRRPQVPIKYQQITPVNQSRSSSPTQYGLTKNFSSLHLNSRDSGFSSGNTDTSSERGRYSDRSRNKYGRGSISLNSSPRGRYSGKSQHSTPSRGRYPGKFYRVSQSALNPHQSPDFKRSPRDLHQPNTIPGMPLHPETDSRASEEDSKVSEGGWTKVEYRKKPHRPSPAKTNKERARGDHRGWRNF

| IC50 [1] | IC50 [2] | IC50 [3] | SMILES |
| --- | --- | --- | --- |
| > 10000 nM | > 10000 nM | > 30000 nM | Cn1ncc2cc(C#Cc3c(F)ccc(NS(=O)(=O)c4cccc(Cl)c4)c3F)cnc21 |
| > 10000 nM | > 10000 nM | 994 nM | O=S(=O)(Nc1ccc(F)c(C#Cc2ccc3[nH]ncc3c2)c1F)c1cccc(Cl)c1 |
| > 1000 nM | > 1000 nM | 5.1 nM | COc1n[nH]c2ncc(C#Cc3c(F)ccc(NS(=O)(=O)c4ccccc4Cl)c3F)cc12 |
| > 10000 nM | > 5000 nM | 5.1 nM | O=S(=O)(Nc1ccc(F)c(C#Cc2cnc3[nH]ncc3c2)c1F)c1cccc(Cl)c1 |
| > 1000 nM | > 1000 nM | 5 nM | COc1n[nH]c2ncc(C#Cc3c(F)ccc(NS(=O)(=O)c4cccc(Br)c4)c3F)cc12 |
| > 2000 nM | > 10000 nM | 42.7 nM | CC(C)Oc1n[nH]c2ncc(C#Cc3c(F)ccc(NS(=O)(=O)c4cccc(Cl)c4)c3F)cc12 |
| > 10000 nM | > 1000 nM | 16.8 nM | COc1n[nH]c2ncc(C#Cc3c(F)ccc(NS(=O)(=O)c4ccc(Cl)cc4)c3F)cc12 |
| > 10000 nM | > 10000 nM | 22.6 nM | O=S(=O)(Nc1ccc(F)c(C#Cc2cnc3[nH]ccc3c2)c1F)c1cccc(Cl)c1 |

Reference: ChEMBL document CHEMBL4052661, “Structure Based Design of N-(3-((1H-Pyrazolo[3,4-b]pyridin-5-yl)ethynyl)benzenesulfonamides as Selective Leucine-Zipper and Sterile-α Motif Kinase (ZAK) Inhibitors” (J Med Chem, 2017)
